Measured values: ChEMBL document CHEMBL1122942, “Conformationally defined adrenergic agents. 1. Design and synthesis of novel alpha 2 selective adrenergic agents: electrostatic repulsion based conformational prototypes” (J Med Chem, 1985)

Key:
[1] = target: T1, Adrenergic receptor alpha-2 (Rattus norvegicus, UniProt P22086+P19328+P22909); test: Binding affinity towards alpha-2 adrenergic receptor in rat using [3H]rauwolscine as radioligand
T1 sequence (P22086 whole entry): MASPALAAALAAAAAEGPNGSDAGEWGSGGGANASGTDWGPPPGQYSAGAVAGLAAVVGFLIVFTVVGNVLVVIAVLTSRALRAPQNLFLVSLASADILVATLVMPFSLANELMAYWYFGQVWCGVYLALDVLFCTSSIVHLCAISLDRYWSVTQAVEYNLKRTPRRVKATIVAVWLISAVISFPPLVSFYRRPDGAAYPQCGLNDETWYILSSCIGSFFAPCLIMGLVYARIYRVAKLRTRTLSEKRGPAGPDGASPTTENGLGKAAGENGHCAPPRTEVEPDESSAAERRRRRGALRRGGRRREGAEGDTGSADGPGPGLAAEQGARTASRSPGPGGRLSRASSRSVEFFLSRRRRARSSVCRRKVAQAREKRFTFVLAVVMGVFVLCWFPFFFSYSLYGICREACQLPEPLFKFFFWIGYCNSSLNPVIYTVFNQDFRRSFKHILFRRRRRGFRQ
T1 sequence (P19328 whole entry): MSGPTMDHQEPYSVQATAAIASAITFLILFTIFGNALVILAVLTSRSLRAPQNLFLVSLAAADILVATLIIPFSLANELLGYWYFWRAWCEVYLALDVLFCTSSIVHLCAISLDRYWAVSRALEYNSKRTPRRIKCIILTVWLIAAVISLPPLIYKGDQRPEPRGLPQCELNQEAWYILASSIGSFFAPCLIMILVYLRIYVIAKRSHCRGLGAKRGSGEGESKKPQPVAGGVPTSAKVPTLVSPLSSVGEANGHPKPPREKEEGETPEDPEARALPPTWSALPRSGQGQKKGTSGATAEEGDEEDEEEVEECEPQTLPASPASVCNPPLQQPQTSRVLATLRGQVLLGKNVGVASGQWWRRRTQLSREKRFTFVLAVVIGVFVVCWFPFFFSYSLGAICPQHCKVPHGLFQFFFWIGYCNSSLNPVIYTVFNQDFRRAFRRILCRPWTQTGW
T1 sequence (P22909 whole entry): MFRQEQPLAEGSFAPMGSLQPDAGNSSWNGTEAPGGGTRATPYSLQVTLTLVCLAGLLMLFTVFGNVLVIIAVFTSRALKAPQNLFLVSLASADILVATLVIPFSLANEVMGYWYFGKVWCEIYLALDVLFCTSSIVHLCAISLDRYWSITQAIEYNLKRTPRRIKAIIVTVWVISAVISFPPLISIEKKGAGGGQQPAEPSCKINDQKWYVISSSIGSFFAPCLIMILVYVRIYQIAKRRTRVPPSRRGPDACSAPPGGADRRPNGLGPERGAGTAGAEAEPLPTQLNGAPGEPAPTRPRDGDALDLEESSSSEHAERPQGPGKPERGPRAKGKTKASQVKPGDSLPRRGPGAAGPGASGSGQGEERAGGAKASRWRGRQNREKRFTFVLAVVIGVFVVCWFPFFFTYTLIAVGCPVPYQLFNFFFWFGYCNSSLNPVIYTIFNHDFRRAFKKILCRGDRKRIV
Summary of the method: (§1)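 Male Sprague-Dawley rat cerebral cortex membranes (50-150 µg/mL protein) in 50 mM Tris-HCl pH 7.7 with [3H]rauwolscine. Incubated 2 h at 4 °C; phentolamine 10^-5 M defined nonspecific binding. At least four concentrations from 10^-10 to 10^-3 M, each in duplicate. Bound ligand was filtered and counted by scintillation.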

[2] = target: Adrenergic receptor alpha (Rattus norvegicus) (UniProt P15823+P23944+P43140+P22086+P19328+P22909); test: Relative affinities for Alpha1 and alpha-2 adrenergic receptors in rat
[3] = target: T2, Adrenergic receptor alpha-1 (Rattus norvegicus, UniProt P15823+P23944+P43140); test: Binding affinity against alpha-1 adrenergic receptor in rat using [3H]prazosin as radioligand
T2 sequence (P15823 whole entry): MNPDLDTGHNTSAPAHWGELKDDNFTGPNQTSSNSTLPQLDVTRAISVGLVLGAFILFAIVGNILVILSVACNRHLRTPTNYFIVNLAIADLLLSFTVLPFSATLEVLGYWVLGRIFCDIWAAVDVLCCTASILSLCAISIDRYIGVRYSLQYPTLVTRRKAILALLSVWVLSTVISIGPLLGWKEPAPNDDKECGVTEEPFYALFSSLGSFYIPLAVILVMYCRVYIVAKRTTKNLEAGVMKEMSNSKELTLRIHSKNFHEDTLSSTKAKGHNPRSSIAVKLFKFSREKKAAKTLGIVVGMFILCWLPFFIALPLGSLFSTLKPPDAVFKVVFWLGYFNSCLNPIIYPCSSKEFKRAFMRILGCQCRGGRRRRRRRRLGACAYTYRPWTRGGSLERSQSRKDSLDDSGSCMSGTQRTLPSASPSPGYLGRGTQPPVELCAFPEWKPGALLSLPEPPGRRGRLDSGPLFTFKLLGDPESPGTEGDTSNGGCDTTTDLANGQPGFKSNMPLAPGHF
T2 sequence (P23944 whole entry): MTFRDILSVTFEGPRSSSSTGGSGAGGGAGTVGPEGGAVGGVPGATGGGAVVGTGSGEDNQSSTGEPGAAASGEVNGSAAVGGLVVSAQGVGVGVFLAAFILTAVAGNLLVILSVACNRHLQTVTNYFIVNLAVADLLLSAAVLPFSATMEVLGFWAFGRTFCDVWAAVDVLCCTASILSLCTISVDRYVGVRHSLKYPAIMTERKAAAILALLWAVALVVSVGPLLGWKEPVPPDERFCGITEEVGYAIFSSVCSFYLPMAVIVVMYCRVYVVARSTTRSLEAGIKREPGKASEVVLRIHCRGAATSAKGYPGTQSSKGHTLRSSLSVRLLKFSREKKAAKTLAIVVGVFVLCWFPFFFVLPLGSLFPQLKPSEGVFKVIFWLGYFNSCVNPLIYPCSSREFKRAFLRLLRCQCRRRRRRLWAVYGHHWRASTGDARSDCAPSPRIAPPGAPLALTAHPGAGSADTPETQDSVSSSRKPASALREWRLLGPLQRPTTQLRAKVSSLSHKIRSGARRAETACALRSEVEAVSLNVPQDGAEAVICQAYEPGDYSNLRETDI
T2 sequence (P43140 whole entry): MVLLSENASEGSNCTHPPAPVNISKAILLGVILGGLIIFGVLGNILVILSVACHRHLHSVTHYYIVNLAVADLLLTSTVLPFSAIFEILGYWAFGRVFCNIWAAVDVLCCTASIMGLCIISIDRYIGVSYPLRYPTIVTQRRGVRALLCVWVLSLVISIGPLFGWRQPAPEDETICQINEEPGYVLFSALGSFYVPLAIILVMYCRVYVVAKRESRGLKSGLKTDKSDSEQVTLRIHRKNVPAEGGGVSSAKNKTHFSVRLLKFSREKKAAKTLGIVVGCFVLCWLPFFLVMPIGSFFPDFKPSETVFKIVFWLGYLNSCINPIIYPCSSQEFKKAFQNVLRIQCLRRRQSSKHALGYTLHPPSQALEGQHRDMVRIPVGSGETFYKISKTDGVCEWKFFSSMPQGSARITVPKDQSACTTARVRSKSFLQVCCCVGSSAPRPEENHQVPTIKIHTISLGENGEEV
Summary of the method: as §1, with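 “liver” for “cerebral cortex”, “[3H]prazosin.” for “[3H]rauwolscine.”, “50 min” for “2 h”, “25” for “4”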

Question: With NCC1CCCCc2c1ccc(O)c2O (configuration not stated) as the compound, how does the Ki [1] read?
Answer: 0.88 µM

Question: And the Ratio [2]?
Answer: 30

Question: What about the Ki [3] of the same compound?
Answer: 27 µM

Question: For CCNCC1CCCc2c1ccc(O)c2O (configuration not stated), which Ki [1] is on record?
Answer: 0.2 µM

Question: And the Ratio [2]?
Answer: 40

Question: And the Ki [3]?
Answer: 7.9 µM

Question: With CCCN(CCC)CC1CCc2cc(O)c(O)cc21 (configuration not stated) as the compound, how does the Ki [1] read?
Answer: 0.69 µM

Question: And the Ki [3]?
Answer: 29 µM

Question: Which Ki [1] does the source give for NCC1CCCc2cc(O)c(O)cc21 (configuration not stated) here?
Answer: 5.1 µM

Question: And the Ki [3]?
Answer: 15 µM

Question: How did the Ki [1] turn out when CN(C)CC1CCc2c1ccc(O)c2O (configuration not stated) was run?
Answer: 0.025 µM

Question: What about the Ratio [2] of the same compound?
Answer: 270

Question: What about the Ki [3] of the same compound?
Answer: 6.9 µM

Question: How did the Ki [1] turn out when NCC1CCc2c1ccc(O)c2O (configuration not stated) was run?
Answer: 0.015 µM

Question: What about the Ratio [2] of the same compound?
Answer: 560

Question: What about the Ki [3] of the same compound?
Answer: 8.6 µM

Question: What does the source list for CN(C)CC1Cc2c1ccc(O)c2O (configuration not stated)?
Answer: Ki [1]: 0.021 µM; Ratio [2]: 160; Ki [3]: 3.3 µM

Question: NCC(O)c1ccc(O)c(O)c1F (configuration not stated) was tested. Which Ki [1] did it give?
Answer: 1.4 µM

Question: And the Ki [3]?
Answer: 25 µM

Question: Which Ki [1] does the source give for CNCC1CCCc2cc(O)c(O)cc21 (configuration not stated) here?
Answer: 1.3 µM

Question: And the Ki [3]?
Answer: 8.7 µM

Question: How did the Ki [1] turn out when CN(C)CC1CCCc2cc(O)c(O)cc21 (configuration not stated) was run?
Answer: 0.7 µM

Question: And the Ki [3]?
Answer: 13 µM

Question: CCNCC1CCc2c1ccc(O)c2O (configuration not stated) was tested. Which Ki [1] did it give?
Answer: 0.13 µM

Question: And the Ratio [2]?
Answer: 20

Question: What about the Ki [3] of the same compound?
Answer: 2.5 µM

Question: How did the Ki [1] turn out when NCC1CCc2cc(O)c(O)cc21 (configuration not stated) was run?
Answer: 0.52 µM

Question: And the Ki [3]?
Answer: 26 µM

Question: NCC1Cc2c1ccc(O)c2O (configuration not stated) was tested. Which Ki [1] did it give?
Answer: 0.17 µM

Question: And the Ratio [2]?
Answer: 98

Question: What about the Ki [3] of the same compound?
Answer: 16 µM

Question: Which Ki [1] does the source give for CCCN(CCC)CC1CCCc2c1ccc(O)c2O (configuration not stated) here?
Answer: 0.18 µM

Question: And the Ki [3]?
Answer: 7.9 µM

Question: NCC(O)c1cc(O)c(O)cc1F (configuration not stated) was tested. Which Ki [3] did it give?
Answer: 0.65 µM

Question: Which results are given for CNCC1CCc2c1ccc(O)c2O (configuration not stated)?
Answer: Ki [1]: 0.007 µM; Ratio [2]: 290; Ki [3]: 2 µM

Question: With Brc1c(NC2=NCCN2)ccc2nccnc12 [BRIMONIDINE] as the compound, how does the Ki [3] read?
Answer: 0.74 µM

Question: With CCN(CC)CC1CCc2c1ccc(O)c2O (configuration not stated) as the compound, how does the Ki [1] read?
Answer: 0.32 µM

Question: And the Ratio [2]?
Answer: 11

Question: What about the Ki [3] of the same compound?
Answer: 3.6 µM

Question: Which Ki [1] does the source give for CCCN(CCC)CC1CCCc2cc(O)c(O)cc21 (configuration not stated) here?
Answer: 0.6 µM

Question: And the Ki [3]?
Answer: 16 µM

Question: What does the source list for CCCN(CCC)CC1CCc2c1ccc(O)c2O (configuration not stated)?
Answer: Ki [1]: 0.47 µM; Ratio [2]: 16; Ki [3]: 7.4 µM

Question: How did the Ki [1] turn out when CC(C)NCC1CCCc2c1ccc(O)c2O (configuration not stated) was run?
Answer: 4.7 µM

Question: And the Ki [3]?
Answer: 6.6 µM

Question: For CN(C)CC1CCCc2c1ccc(O)c2O (configuration not stated), which Ki [1] is on record?
Answer: 0.66 µM

Question: And the Ki [3]?
Answer: 13 µM

Question: For NCC1CCCCc2cc(O)c(O)cc21 (configuration not stated), which Ki [1] is on record?
Answer: 19 µM

Question: And the Ki [3]?
Answer: 11 µM

Question: Which results are given for NCC1CCCc2c1ccc(O)c2O (configuration not stated)?
Answer: Ki [1]: 0.047 µM; Ki [3]: 13 µM

Question: How did the Ki [1] turn out when CC(C)NCC1CCCc2cc(O)c(O)cc21 (configuration not stated) was run?
Answer: 2.5 µM

Question: And the Ki [3]?
Answer: 14 µM

Question: Which results are given for CN(C)CC1CCc2cc(O)c(O)cc21 (configuration not stated)?
Answer: Ki [1]: 0.86 µM; Ki [3]: 13 µM

Question: Which Ki [1] does the source give for NCC1Cc2cc(O)c(O)cc21 (configuration not stated) here?
Answer: 0.2 µM

Question: And the Ki [3]?
Answer: 5 µM

Question: CC(C)NCC1CCc2cc(O)c(O)cc21 (configuration not stated) was tested. Which Ki [1] did it give?
Answer: 3.8 µM

Question: And the Ki [3]?
Answer: 11 µM

Question: CC(C)NCC1CCc2c1ccc(O)c2O (configuration not stated) was tested. Which Ki [1] did it give?
Answer: 0.66 µM

Question: What about the Ratio [2] of the same compound?
Answer: 6.9

Question: And the Ki [3]?
Answer: 4.6 µM

Question: How did the Ki [1] turn out when CCN(CC)CC1CCCc2c1ccc(O)c2O (configuration not stated) was run?
Answer: 0.25 µM

Question: What about the Ratio [2] of the same compound?
Answer: 13

Question: And the Ki [3]?
Answer: 3.1 µM

Question: What does the source list for CNCC1CCCc2c1ccc(O)c2O (configuration not stated)?
Answer: Ki [1]: 0.044 µM; Ki [3]: 7.9 µM
